Measured values published in ChEMBL document CHEMBL1145350, “Solid-phase synthesis of quinol fatty alcohols, design of N/O-substituted quinol fatty alcohols and comparative activities on axonal growth” (Bioorg Med Chem Lett, 2006).

System: Radical scavenging activity
Assay: Antioxidant activity assessed as ability to scavenge hydroxyl radicals by ABTS competition assay
Assay type: functional
How it was run: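 Hydroxyl radical scavenging in ethanolic medium by ABTS competition. Hydroxyl radicals oxidize ABTS to the stable ABTS•+ cation radical, read by absorbance at 405 nm. IC50 is the compound concentration giving a 50% reduction in ABTS•+.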

Compound | IC50 [µM]
COc1ccc(OC)c(CCCCCCCCCCCCCCCO)c1 | > 10000
Cc1c(C)c2c(c(C)c1O)CCC(C)(C(=O)O)O2 (configuration not stated) [TROLOX] | 600
